Here are results for eleven molecules from ChEMBL document CHEMBL4364297, “Probing the Ligand-Binding Pocket of BTN3A1” (J Med Chem, 2019).

Activity calls are given as the source filed them. The calls are words filed in the database; no cut-off is given here. Where only a bound is given, the exact number is not on record here.

Data set [1] addresses T1, Butyrophilin subfamily 3 member A1 (Homo sapiens, UniProt O00481). In words: Activation of BTN3A1 in human PBMC-derived Vgamma9/Vdelta2 T cells assessed as induction of IL2-stimulated IFNgamma production measured after 48 hrs by ELISA. Background: ELISA stands for enzyme-linked immunosorbent assay.
Target sequence in this assay (O00481 whole entry): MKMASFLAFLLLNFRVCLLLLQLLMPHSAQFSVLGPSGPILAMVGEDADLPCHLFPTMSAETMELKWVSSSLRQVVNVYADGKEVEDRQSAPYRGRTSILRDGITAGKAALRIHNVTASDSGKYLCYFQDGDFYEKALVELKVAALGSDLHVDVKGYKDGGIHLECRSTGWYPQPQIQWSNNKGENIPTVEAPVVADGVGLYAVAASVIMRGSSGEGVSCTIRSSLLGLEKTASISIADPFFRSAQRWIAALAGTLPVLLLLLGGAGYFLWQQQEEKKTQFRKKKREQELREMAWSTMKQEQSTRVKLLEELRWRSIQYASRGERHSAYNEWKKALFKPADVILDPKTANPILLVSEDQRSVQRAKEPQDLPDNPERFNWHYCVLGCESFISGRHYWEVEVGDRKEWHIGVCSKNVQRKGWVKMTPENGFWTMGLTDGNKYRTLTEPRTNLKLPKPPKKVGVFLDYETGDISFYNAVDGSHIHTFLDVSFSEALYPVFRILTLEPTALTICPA
The target in data set [2] is T1, Butyrophilin subfamily 3 member A1. Put plainly: Activation of BTN3A1 in human PBMC-derived Vgamma9/Vdelta2 T cells assessed as induction of IL2-stimulated cell proliferation by measuring increase in CD3+ cells up to 100 uM preincubated for 3 days followed by 11 days incubation post compound washout and subsequent IL2 stimulation for every 3 days measured after 14 days by flow cytometry. Type of data set: cell-based.
Target sequence in this assay (O00481 30-513 limits assumed): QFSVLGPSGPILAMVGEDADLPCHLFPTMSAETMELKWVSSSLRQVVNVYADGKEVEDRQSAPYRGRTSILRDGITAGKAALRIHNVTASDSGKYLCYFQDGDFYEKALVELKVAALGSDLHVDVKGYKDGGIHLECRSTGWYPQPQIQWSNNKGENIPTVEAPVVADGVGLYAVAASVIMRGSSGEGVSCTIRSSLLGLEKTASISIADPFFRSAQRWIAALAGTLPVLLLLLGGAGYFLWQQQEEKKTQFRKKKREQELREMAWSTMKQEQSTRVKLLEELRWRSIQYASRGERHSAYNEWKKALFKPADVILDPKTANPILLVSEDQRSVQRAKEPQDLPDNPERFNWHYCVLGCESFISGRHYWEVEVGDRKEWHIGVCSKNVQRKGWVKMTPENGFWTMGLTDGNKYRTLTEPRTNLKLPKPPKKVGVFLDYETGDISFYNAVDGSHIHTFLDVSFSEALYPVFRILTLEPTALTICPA

Data set [3] shares this target. Put plainly: Displacement of GDP-BODIPY from C-terminal 6His-tagged BTN3A1 B30.2 domain (unknown origin) expressed in Escherichia coli BL21 (DE) measured after 60 mins by fluorescence polarization assay.
Target sequence in this assay (O00481 whole entry): as the sequence (O00481 whole entry) above
For data set [4] the target is unchanged. Put plainly: Displacement of GDP-BODIPY from C-terminal 6His-tagged BTN3A1 full […] domain (unknown origin) expressed in Escherichia coli BL21 (DE) measured after 60 mins by fluorescence polarization assay. In general terms: In fluorescence polarisation assays a small probe gives low polarisation when free and higher when bound to something large.
Target sequence in this assay (O00481 whole entry): as above
Data set [5] has the same target. In words: Activation of BTN3A1 in human PBMC-derived Vgamma9/Vdelta2 T cells assessed as induction of IL2-stimulated cell proliferation by measuring increase in CD3+ cells preincubated for 3 days followed by 11 days incubation post compound washout and subsequent IL2 stimulation for every 3 days measured after 14 days by flow cytometry. In kind it is cell-based. For orientation: Flow cytometry measures light scatter and fluorescence of single cells or particles in a stream.
Target sequence in this assay (O00481 whole entry): as above

Data set [6] can be described thus: Drug uptake in human PBMC assessed as parent compound remaining at 10 uM measured after 6 hrs by UPLC-MS analysis. Type of data set: ADME, cell-based. To be noted: PBMC (peripheral blood mononuclear cells), read-out: Drug uptake. In a few lines:
(§1)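 Compound at 10 μM final was added to human PBMCs (1,000,000 cells/mL) suspended in T cell media and incubated. The supernatant was collected and stored at –20 °C, then analysed by UPLC-MS on a C18 column (25% to 80% acetonitrile over 8 min). The integrated molecular-ion signal is reported relative to t = 0.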

The nature of data set [7]: Drug uptake in human PBMC assessed as parent compound remaining at 10 uM measured after 24 hrs by UPLC-MS analysis. In kind it is ADME, cell-based. To be noted: PBMC (peripheral blood mononuclear cells), read-out: Drug uptake. A digest of the protocol: as §1
Data set [8] concerns the target T1, Butyrophilin subfamily 3 member A1. Put plainly: Activation of BTN3A1 in human PBMC-derived Vgamma9/Vdelta2 T cells assessed as induction of IL2-stimulated cell proliferation by measuring increase in CD3+ cells at 10 uM preincubated for 3 days followed by 11 days incubation post compound washout and subsequent IL2 stimulation for every 3 days measured after 14 days by flow cytometry relative to control. Type of data set: cell-based.
Target sequence in this assay (O00481 30-513 limits assumed): as the sequence (O00481 30-513 limits assumed) above

Data set [9] is described as follows: Drug uptake in T cell media assessed as parent compound remaining at 10 uM measured after 48 hrs by UPLC-MS analysis. In a few lines:
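This was the cell-free control. Compound at 10 μM final was held in T cell media without PBMCs, and loss of the parent compound was followed over time. Supernatant was analysed by UPLC-MS on a C18 column (25% to 80% acetonitrile gradient over 8 min). The molecular-ion integral is expressed relative to t = 0.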

In data set [10] the target is T1, Butyrophilin subfamily 3 member A1. In words: Activation of BTN3A1 in human PBMC-derived Vgamma9/Vdelta2 T cells assessed as induction of IL2-stimulated cell proliferation by measuring increase in CD3+ cells at 0.1 uM preincubated for 3 days followed by 11 days incubation post compound washout and subsequent IL2 stimulation for every 3 days measured after 14 days by flow cytometry relative to control. In kind it is cell-based.
Target sequence in this assay (O00481 30-513 limits assumed): as above

Data set [11] concerns the target Butyrophilin subfamily 3 member A1 (Homo sapiens, UniProt O00481, R448A). Put plainly: Displacement of GDP-BODIPY from C-terminal 6His-tagged BTN3A1 R448A mutant (unknown origin) expressed in Escherichia coli BL21 (DE) measured after 60 mins by fluorescence polarization assay.
Data set [12] deals with Butyrophilin subfamily 3 member A1 (Homo sapiens, UniProt O00481, R499A). In words: Displacement of GDP-BODIPY from C-terminal 6His-tagged BTN3A1 R499A mutant (unknown origin) expressed in Escherichia coli BL21 (DE) measured after 60 mins by fluorescence polarization assay.
In data set [13] the target is Butyrophilin subfamily 3 member A1 (Homo sapiens, UniProt O00481, M424A). In words: Displacement of GDP-BODIPY from C-terminal 6His-tagged BTN3A1 M424A mutant (unknown origin) expressed in Escherichia coli BL21 (DE) measured after 60 mins by fluorescence polarization assay. A digest of the protocol: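 GDP-BODIPY probe (750 nM final) was incubated with 10 μM mutant BTN3A1 full intracellular domain in 100 mM NaCl, 50 mM Tris, 5 mM β-mercaptoethanol, pH 7.5. Test ligand was added at varying concentrations, and plates were kept 60 min in the dark. FP was read at 485/535 nm in triplicate, with at least 3 independent experiments. Probe in buffer served as the negative control and probe with protein as the positive control. IC50 was obtained by 4-parameter nonlinear regression.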

The target of data set [14] is Butyrophilin subfamily 3 member A1 (Homo sapiens, UniProt O00481, R442A). Put plainly: Displacement of GDP-BODIPY from C-terminal 6His-tagged BTN3A1 R442A mutant (unknown origin) expressed in Escherichia coli BL21 (DE) measured after 60 mins by fluorescence polarization assay.
Data set [15] addresses Butyrophilin subfamily 3 member A1 (Homo sapiens, UniProt O00481, W421A). Put plainly: Displacement of GDP-BODIPY from C-terminal 6His-tagged BTN3A1 W421A mutant (unknown origin) expressed in Escherichia coli BL21 (DE) measured after 60 mins by fluorescence polarization assay.

Sequence of Butyrophilin subfamily 3 member A1 (Homo sapiens, UniProt O00481, R448A) (O00481 30-513 R448A limits assumed): as the sequence (O00481 30-513 limits assumed) above, with R419A counted along it
Sequence of Butyrophilin subfamily 3 member A1 (Homo sapiens, UniProt O00481, W421A) (O00481 30-513 W421A limits assumed): as the sequence (O00481 30-513 limits assumed) above, with W392A counted along it
Sequence of Butyrophilin subfamily 3 member A1 (Homo sapiens, UniProt O00481, R499A) (O00481 30-513 R499A limits assumed): as the sequence (O00481 30-513 limits assumed) above, with R470A counted along it
Sequence of Butyrophilin subfamily 3 member A1 (Homo sapiens, UniProt O00481, R442A) (O00481 30-513 R442A limits assumed): as the sequence (O00481 30-513 limits assumed) above, with R413A counted along it
Sequence of Butyrophilin subfamily 3 member A1 (Homo sapiens, UniProt O00481, M424A) (O00481 30-513 M424A limits assumed): as the sequence (O00481 30-513 limits assumed) above, with M395A counted along it

In the case of `C/C(=C\CCP(=O)(CP(=O)(OCOC(=O)C(C)(C)C)OCOC(=O)C(C)(C)C)OCOC(=O)C(C)(C)C)CO` (centres undefined), the EC50 – broadly, the concentration giving half of the maximal effect – in data set [1] (read-out: EC50) was over 1 µM.
For the molecule `CC(C)=CCCCCP(=O)(OCOC(=O)C(C)(C)C)OCOC(=O)C(C)(C)C`, in data set [2], the result was inactive.
On to `C/C(=C\CCP(=O)(O)OP(=O)(O)O)CO`, for which the IC50 in data set [3] and in data set [4] was 0.00787 mM in each case. The EC50 in [1] (read-out: EC50) was determined as 0.002 µM.
For the molecule `O=P([O-])([O-])OP(=O)([O-])[O-].[Na+].[Na+].[Na+].[Na+]` [SODIUM PYROPHOSPHATE], in [1], the EC50 entry is reported as “Not Active”.
Turning to `C/C(=C\CCCCP(=O)(OCOC(=O)C(C)(C)C)OCOC(=O)C(C)(C)C)CO`, the concentration for a half-maximal effect (EC50) result in data set [5] and in data set [1] was “Not Active” each time. The remaining at 6 h, 10 µM in [6] was 44%. Moreover, the remaining at 24 h, 10 µM in data set [7] is under 1%. Moreover, the Activity in [8] came out at 28.1%. For the same molecule, the Drug uptake in data set [9] is 44%. Moreover, the result in data set [2] was inactive.
For `C/C(=C\COP(=O)(O)OP(=O)(O)O)CO`, the Activity in [10] was found to be 64%.
In the case of `C/C(=C\CCCCP(=O)([O-])[O-])CO.[Na+].[Na+]`, the half-inhibitory concentration (IC50) (usually the concentration needed to halve the response being measured) in [11] came out at 4.62 mM; in data set [12] it was 3.72 mM; in data set [13], 5.35 mM; in data set [14], 3.43 mM; in [4], 1.07 mM; in data set [15] it was 3.24 mM. For the same molecule, the EC50 entry in [5] and in data set [1] was “Not Active” in each case. Further, in data set [2], the result was inactive.
For `C/C(=C\CCP(=O)(O)O)CO`, the IC50 in [11] was found to be 3.93 mM; in [12], 3.83 mM; in data set [13], 3.39 mM; in [3], 2.56 mM; in [14], 3.22 mM; in data set [4], 3.85 mM. Besides, in data set [15], the IC50 was 3.19 mM. The EC50 in [1] (read-out: EC50) turned out to be 3.4 µM.
With `C/C(=C\CCP(=O)(OCOC(=O)C(C)(C)C)OCOC(=O)C(C)(C)C)CO`, the remaining at 6 h, 10 µM in data set [6] was 58%. Besides, in [10], the result was Active. The remaining at 24 h, 10 µM in [7] was under 1%. Moreover, the EC50 in [1] (read-out: EC50) stood at 0.015 µM. Further, in data set [9], the Drug uptake came out at 63%.
In the case of `COP(=O)(CCCC/C=C(\C)CO)OC`, in data set [2], the result was inactive.
In turn, `C/C(=C\CCP(=O)(O)CP(=O)(O)O)CO` gave an IC50 in [3] of 0.103 mM. Moreover, the 50% effective concentration (EC50) in [1] (read-out: EC50) was over 100 µM.
